Measurements taken from ChEMBL document CHEMBL2407075, “Sulphonamido-quinoxalines: search for anticancer agent” (Eur J Med Chem, 2013).

Tests used:
Format in all cases: functional
[1] = test system: KM12; experiment: Growth inhibition of human KM12 cells assessed as cell growth at 10^-4 M after 48 hrs by sulforhodamine B assay; settings: KM12, 48 h, read-out: Activity
[2] = test system: U-251; experiment: Growth inhibition of human U251 cells assessed as cell growth at 10^-4 M after 48 hrs by sulforhodamine B assay; settings: U-251, 48 h, read-out: Activity
[3] = test system: 786-0; experiment: Growth inhibition of human 786-0 cells assessed as cell growth at 10^-4 M after 48 hrs by sulforhodamine B assay; settings: 786-0, 48 h, read-out: Activity
Method in brief: (§1)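 Five-dose NCI-60 run (0.01, 0.1, 1, 10 and 100 µM, as 10-fold dilutions from a DMSO stock made at 400× the top final level). Cells were grown in RPMI 1640 with 5% FBS and 2 mM glutamine and plated for 24 h. They were then exposed for 48 h at 37 °C and 5% CO2. TCA fixation was followed by SRB staining with A515 read-out. Percent growth was taken relative to time-zero and control plates.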

[4] = test system: T47D; experiment: Growth inhibition of human T47D cells assessed as cell growth at 10^-4 M after 48 hrs by sulforhodamine B assay; settings: read-out: Activity
[5] = test system: U-251; experiment: Growth inhibition of human U251 cells assessed as cell growth at 10^-8 M after 48 hrs by sulforhodamine B assay; settings: U-251, 48 h, read-out: Activity
[6] = test system: IGROV-1; experiment: Growth inhibition of human IGROV1 cells assessed as cell growth at 10^-4 M after 48 hrs by sulforhodamine B assay; settings: IGROV-1, 48 h, read-out: Activity
Method in brief: (§2)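 Five-dose screen at NCI. Cells in RPMI 1640 with 5% FBS and 2 mM L-glutamine, seeded at 5000–40,000 cells/well and grown 24 h at 37 °C, 5% CO2 before dosing, with time-zero plates TCA-fixed. Drug diluted from DMSO stock to 0.01, 0.1, 1, 10 and 100 µM final, 48 h. Cells fixed with cold TCA (10% final), stained with 0.4% SRB and read at 515 nm. Percent growth from Tz, control and test absorbances; GI50, TGI and LC50 from dose-response curves.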

[7] = test system: MDA-MB-231; experiment: Growth inhibition of human MDA-MB-231 cells assessed as cell growth at 10^-5 M after 48 hrs by sulforhodamine B assay; settings: MDA-MB-231, 48 h, read-out: Activity
[8] = test system: SR; experiment: Growth inhibition of human SR cells assessed as cell growth at 10^-7 M after 48 hrs by sulforhodamine B assay; settings: read-out: Activity
[9] = test system: PC-3; experiment: Growth inhibition of human PC3 cells assessed as cell growth at 10^-7 M after 48 hrs by sulforhodamine B assay; settings: PC-3, 48 h, read-out: Activity
[10] = test system: SK-MEL-2; experiment: Growth inhibition of human SK-MEL-2 cells assessed as cell growth at 10^-8 M after 48 hrs by sulforhodamine B assay; settings: SK-MEL-2, 48 h, read-out: Activity
[11] = test system: MDA-MB-231; experiment: Growth inhibition of human MDA-MB-231 cells assessed as cell growth at 10^-4 M after 48 hrs by sulforhodamine B assay; settings: MDA-MB-231, 48 h, read-out: Activity
[12] = test system: SR; experiment: Growth inhibition of human SR cells after 48 hrs by sulforhodamine B assay; settings: for CC50: read-out: LC50 (the source's name)
Method in brief: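 Leukemia suspension cells in RPMI 1640 with 5% FBS and 2 mM L-glutamine were plated at 5000–40,000 cells/well and grown 24 h. Five concentrations (0.01–100 µM) were given for 48 h at 37 °C. Settled cells were fixed with 80% TCA (16% final) and SRB-stained, read at 515 nm. GI50 came from dose–response curves against time-zero and control plates.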

[13] = test system: HCT-15; experiment: Growth inhibition of human HCT15 cells assessed as cell growth at 10^-8 M after 48 hrs by sulforhodamine B assay; settings: HCT-15, 48 h, read-out: Activity; method in brief: as §2
[14] = test system: K562; experiment: Growth inhibition of human K562 cells assessed as cell growth at 10^-7 M after 48 hrs by sulforhodamine B assay; settings: K562, 48 h, read-out: Activity
[15] = Growth inhibition of human EKVX cells assessed as cell growth at 10^-4 M after 48 hrs by sulforhodamine B assay; settings: read-out: Activity; method in brief: as §1
[16] = Growth inhibition of human NCI-ADR-RES cells after 48 hrs by sulforhodamine B assay; settings: for CC50: read-out: LC50 (the source's name)
Method in brief: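 Adherent cells in RPMI 1640 with 5% FBS and 2 mM L-glutamine were plated at 5000–40,000 cells/well and grown 24 h. Five concentrations (0.01–100 µM, DMSO stock) were added for 48 h at 37 °C. Cells were fixed with cold TCA (10% final) and stained with SRB, read at 515 nm. GI50 came from log concentration–growth curves against time-zero and control plates.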

[17] = test system: UACC-62; experiment: Growth inhibition of human UACC62 cells assessed as cell growth at 10^-5 M after 48 hrs by sulforhodamine B assay; settings: UACC-62, 48 h, read-out: Activity
[18] = test system: K562; experiment: Growth inhibition of human K562 cells assessed as cell growth at 10^-4 M after 48 hrs by sulforhodamine B assay; settings: K562, 48 h, read-out: Activity
[19] = test system: IGROV-1; experiment: Growth inhibition of human IGROV1 cells assessed as cell growth at 10^-8 M after 48 hrs by sulforhodamine B assay; settings: IGROV-1, 48 h, read-out: Activity
[20] = test system: SNB-75; experiment: Growth inhibition of human SNB75 cells after 48 hrs by sulforhodamine B assay; settings: SNB-75, 48 h; for CC50: read-out: LC50 (the source's name)
Method in brief: (§3)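 Five-dose NCI 60 screen at 0.01, 0.1, 1, 10 and 100 µM, 48 h exposure after 24 h preincubation, in RPMI 1640 with 5% FBS and 2 mM glutamine. Fixed with TCA (10% final for adherent cells, 16% for suspension cells), stained with SRB, A515 read. Percent growth uses time-zero (Tz), control and treated plates. GI50, TGI and LC50 are read from the dose-response curves.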

[21] = test system: SK-MEL-28; experiment: Growth inhibition of human SK-MEL-28 cells assessed as cell growth at 10^-8 M after 48 hrs by sulforhodamine B assay; settings: SK-MEL-28, 48 h, read-out: Activity
[22] = test system: LOX IMVI; experiment: Growth inhibition of human LOXIMVI cells assessed as cell growth at 10^-4 M after 48 hrs by sulforhodamine B assay; settings: read-out: Activity
[23] = test system: LOX IMVI; experiment: Growth inhibition of human LOXIMVI cells assessed as cell growth at 10^-5 M after 48 hrs by sulforhodamine B assay; settings: read-out: Activity
[24] = test system: NCI-H23; experiment: Growth inhibition of human NCI-H23 cells after 48 hrs by sulforhodamine B assay; settings: NCI-H23, 48 h; for CC50: read-out: LC50 (the source's name); method in brief: as §3
[25] = test system: SF-539; experiment: Growth inhibition of human SF539 cells assessed as cell growth at 10^-8 M after 48 hrs by sulforhodamine B assay; settings: SF-539, 48 h, read-out: Activity
[26] = test system: CAKI-1; experiment: Growth inhibition of human CAKI-1 cells assessed as cell growth at 10^-4 M after 48 hrs by sulforhodamine B assay; settings: CAKI-1, 48 h, read-out: Activity; method in brief: as §1
[27] = test system: MCF7; experiment: Growth inhibition of human MCF7 cells assessed as cell growth at 10^-4 M after 48 hrs by sulforhodamine B assay; settings: MCF7, 48 h, read-out: Activity

Row | Compound | growth at 100 µM [1] | growth at 100 µM [2] | growth at 100 µM [3] | growth at 100 µM [4] | growth at 0.01 µM [5] | growth at 100 µM [6] | growth at 10 µM [7] | growth at 0.1 µM [8] | growth at 0.1 µM [9] | growth at 0.01 µM [10] | growth at 100 µM [11] | CC50 [12] | growth at 0.01 µM [13] | growth at 0.1 µM [14] | growth at 100 µM [15] | CC50 [16] | growth at 10 µM [17] | growth at 100 µM [18] | growth at 0.01 µM [19] | GI50 [20] | other results
1 | O=S(=O)(Nc1ccccn1)c1ccc2nc(-c3ccccc3)c(-c3ccccc3)nc2c1 | 53% | 47% | 50% | -1% | 99% | 63% | -60% | 89% | 93% | 99% | 41% | > 100 µM | 100% | 99% | 50% | > 100 µM | -13% | 48% | 103% | 2.23 µM | GI50 [12]: 1.4 µM; TGI [20]: > 100 µM; CC50 [20]: > 100 µM; growth at 0.01 µM [21]: 101%; growth at 100 µM [22]: 57%; growth at 10 µM [23]: -93%; GI50 [24]: 2.45 µM; TGI [24]: > 100 µM; CC50 [24]: > 100 µM; growth at 0.01 µM [25]: 96%; growth at 100 µM [26]: 73%; growth at 100 µM [27]: 40%
2 | O=S(=O)(Nc1ccc(Cl)cc1)c1ccc2nc(-c3ccccc3)c(-c3ccccc3)nc2c1 | 71% | 75% | 75% | 37% | 97% | 73% | -78% | 88% | 92% | 93% | 54% | > 100 µM | 100% | 98% | 65% | > 100 µM | -22% | 58% | 102% | 2.12 µM | TGI [16]: > 100 µM; TGI [20]: > 100 µM; CC50 [20]: > 100 µM; growth at 0.01 µM [21]: 97%; growth at 100 µM [22]: 66%; growth at 10 µM [23]: 3%; TGI [24]: > 100 µM; CC50 [24]: > 100 µM; growth at 0.01 µM [25]: 99%; growth at 100 µM [26]: 65%; growth at 100 µM [27]: 76%
